According to ChEMBL document CHEMBL5030505, “Assessment of NR4A Ligands That Directly Bind and Modulate the Orphan Nuclear Receptor Nurr1” (J Med Chem, 2020):
Activity calls are given as the source filed them. The calls are words filed in the database; no cut-off is given here.

Experiments:
Type in all cases: cell-based
HEK-293T = assay: Cytotoxicity against human HEK293T cells assessed as reduction in cell viability at 5 to 100 uM incubated for 18 hrs by Cell titer-glo assay; settings: dose 5-100 µM
Method in brief: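 Cells seeded at 1.5 million per 10-cm dish. Next day they were replated at 10,000 cells/well and rested 4 h. Ligand or vehicle (water, ethanol or DMSO, by ligand) was added in dose-response format in quadruplicate. After 18 h, viability was read by CellTiter-Glo luminescence. Data are mean ± s.e.m., generally representative of 2 independent experiments. One-way ANOVA versus vehicle.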

[1] = molecular target: Nuclear receptor subfamily 4 group A member 2 (Homo sapiens) (UniProt P43354); assay: Modulation of full length human Nurr1 expressed in HEK293T cells co-transfected with luciferase reporter plasmid harboring NurRE response element assessed as increase in luciferase activity at 1.56 to 6.25 uM incubated for 18 by luciferase reporter gene assay; settings: filed as modulator, dose 1.56-6.25 µM, time 18.0 hrs
Method in brief: (§1)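 Cells transfected (Lipofectamine 2000, 18 h) with full-length Nurr1 expression plasmid (2 μg) and 3xNBRE- or 3xNurRE-luciferase reporter (6 μg), no internal control normalisation; replated 10,000 cells/well, 4 h; ligand or vehicle in quadruplicate for 18 h; Britelite Plus luminescence as fold change over vehicle. Mean ± s.e.m. (n=4); one-way ANOVA versus vehicle.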

[2] = molecular target: Nuclear receptor subfamily 4 group A member 2 (Homo sapiens) (UniProt P43354); assay: Modulation of full length human Nurr1 expressed in HEK293T cells co-transfected with RXRalpha and luciferase reporter plasmid harboring NurRE response element assessed as decrease in luciferase activity at 1.56 to 6.25 uM incubated for 18 by luciferase reporter gene assay; settings: filed as modulator, dose 1.56-6.25 µM, time 18.0 hrs
[3] = molecular target: Nuclear receptor subfamily 4 group A member 2 (Homo sapiens) (UniProt P43354); assay: Modulation of full length human Nurr1 expressed in PC12 cells co-transfected with luciferase reporter plasmid harboring NBRE response element assessed as decrease in luciferase activity at 1.56 to 6.25 uM incubated for 18 by luciferase reporter gene assay; settings: PC-12, filed as modulator, dose 1.56-6.25 µM, time 18.0 hrs; method in brief: as §1

Nuclear receptor subfamily 4 group A member 2 (Homo sapiens), sequence (P43354 whole entry): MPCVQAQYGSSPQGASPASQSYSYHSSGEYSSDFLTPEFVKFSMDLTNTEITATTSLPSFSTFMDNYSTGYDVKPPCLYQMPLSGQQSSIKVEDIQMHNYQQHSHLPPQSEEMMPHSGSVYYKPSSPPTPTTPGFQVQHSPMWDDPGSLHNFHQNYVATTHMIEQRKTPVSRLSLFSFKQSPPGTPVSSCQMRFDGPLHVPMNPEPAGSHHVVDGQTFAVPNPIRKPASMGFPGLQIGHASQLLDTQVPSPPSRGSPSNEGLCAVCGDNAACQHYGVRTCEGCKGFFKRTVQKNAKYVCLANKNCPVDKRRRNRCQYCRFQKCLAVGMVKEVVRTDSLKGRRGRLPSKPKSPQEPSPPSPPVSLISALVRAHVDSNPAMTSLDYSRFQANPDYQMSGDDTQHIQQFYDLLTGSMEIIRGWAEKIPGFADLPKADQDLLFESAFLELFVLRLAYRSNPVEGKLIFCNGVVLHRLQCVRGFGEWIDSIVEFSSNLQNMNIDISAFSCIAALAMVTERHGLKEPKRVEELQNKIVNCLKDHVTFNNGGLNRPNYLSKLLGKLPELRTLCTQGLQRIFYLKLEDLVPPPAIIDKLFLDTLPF

Structure (SMILES)	Activity (HEK-293T)	Activity [1]	Activity [2]	Activity [3]
CCCCCCCC(=O)c1c(O)cc(O)cc1CC(=O)OCC [CYTOSPORONE B]	Toxic			
CC1=C(O)C(=O)C=C2C1=CC=C1[C@@]2(C)CC[C@@]2(C)[C@@H]3C[C@](C)(C(=O)O)CC[C@]3(C)CC[C@]12C [CELASTROL]		Active	Active	Active
